Measured values published in ChEMBL document CHEMBL4382248, “Optimization of a 1,3,4-oxadiazole series for inhibition of Ca2+/calmodulin-stimulated activity of adenylyl cyclases 1 and 8 for the treatment of chronic pain” (Eur J Med Chem, 2019).

Test system: not listed separately
Assay: Cytotoxicity against HEK293 cells expressing human AC1 at 30 uM preincubated for 30 mins followed by A23187 stimulation and measured after 1 hr by CellTiter-Glo luminescent cell viability assay relative to control
Format: cell-based
Conditions: HEK293 cells expressing human AC1, read-out: Activity
In short: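 Cytotoxicity in HEK lines stably expressing AC1 or AC8: single 30 µM dose, 90 min incubation. Viability was read by luminescent ATP reporter as % of DMSO-treated (100%) and Triton-X-treated (0%) controls.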

Row | Structure (SMILES) | viability at 1 h, 30 µM
1 | CCc1ccc(C(=O)Nc2nnc(-c3ccc4c(c3)CCCC4)o2)cc1 | 114%
2 | O=C(Nc1nnc(-c2cccs2)o1)c1ccccc1 | 97%
3 | Cc1cc(C(=O)Nc2nnc(-c3ccc4c(c3)CCCC4)o2)cc(C(F)(F)F)c1 | 116%
4 | O=C(Nc1nnc(-c2ccc3c(c2)OCCO3)o1)c1ccccc1 | 87%
5 | CSc1cccc(C(=O)Nc2nnc(-c3cccs3)o2)c1 | 110%
6 | CSc1cccc(C(=O)Nc2nnc(C3CCCCC3)o2)c1 | 117 to 137%
7 | O=C(Nc1nnc(-c2ccc(F)cc2)o1)c1cccc(C(F)(F)F)c1 | 108%
8 | O=C(Nc1nnc(-c2ccc3c(c2)CCCC3)o1)c1cccc(F)c1 | 94%
9 | COc1ccc(-c2nnc(NC(=O)c3cc(-c4cccs4)nc4ccccc34)o2)cc1 | 118%
10 | COc1cc(C(=O)Nc2nnc(-c3ccc(F)cc3)o2)cc(C(F)(F)F)c1 | 108%
11 | CCOc1cccc2cc(-c3nnc(NC(=O)c4ccccc4SC)o3)oc12 | 127%
12 | COc1ccc(C(=O)Nc2nnc(-c3ccc4c(c3)CCCC4)o2)cc1 | 118 to 121%
13 | COc1cccc(C(=O)Nc2nnc(-c3ccc4c(c3)CCCC4)o2)c1 | 111 to 124%
14 | CSc1cccc(C(=O)Nc2nnc(-c3ccc4c(c3)CCCC4)o2)c1 | 118 to 137%
15 | O=C(Nc1nnc(C2CCCCC2)o1)c1cccc(-c2ccccc2)c1 | 115%
16 | O=C(Nc1nnc(-c2ccc(F)cc2)o1)c1ccccc1F | 87%

Row | Structure (SMILES) | viability at 1 h, 30 µM
17 | CC(C)Oc1ccc(C(=O)Nc2nnc(-c3ccco3)o2)cc1 | 58%
18 | Cc1ccc(C(=O)Nc2nnc(-c3ccc(F)cc3)o2)cc1C(F)(F)F | 133%
19 | COc1cc(C(=O)Nc2nnc(C3CCCCC3)o2)cc(C(F)(F)F)c1 | 113%
20 | O=C(Nc1nnc(-c2ccc3c(c2)CCCC3)o1)c1ccc(F)cc1 | 110%
21 | O=C(Nc1nnc(-c2ccc(F)cc2)o1)c1ccc(Br)cc1 | 103%
22 | O=C(Nc1nnc(C2CCCCC2)o1)c1cccc(C(F)(F)F)c1 | 102%
23 | COc1cc(C(=O)Nc2nnc(-c3ccc4c(c3)CCCC4)o2)cc(C(F)(F)F)c1 | 121%
24 | CCc1ccc(C(=O)Nc2nnc(C3CCCCC3)o2)cc1 | 119%
25 | O=C(Nc1nnc(-c2ccc3c(c2)CCCC3)o1)c1ccc(Cl)cc1 | 97%
26 | COc1cccc(C(=O)Nc2nnc(-c3ccc(F)cc3)o2)c1 | 99%
27 | O=C(Nc1nnc(-c2ccc3c(c2)OCCO3)o1)c1ccc(Br)cc1 | 121%
28 | O=C(Nc1nnc(-c2ccc3c(c2)OCCO3)o1)c1cccc(C(F)(F)F)c1 | 116%
29 | CCc1ccc(C(=O)Nc2nnc(-c3ccc(F)cc3)o2)cc1 | 95%
30 | CC(C)Oc1ccc(C(=O)Nc2nnc(-c3ccccc3)o2)cc1 | 101%
31 | Cc1ccc(C(=O)Nc2nnc(C3CCCCC3)o2)cc1C | 112%

Target: T1, Adenylate cyclase type 1 (Homo sapiens, UniProt Q08828)
Assay: Inhibition of human AC1 expressed in HEK293 cells assessed as decrease in A23187-stimulated cAMP accumulation at 30 uM preincubated for 30 mins followed by A23187 stimulation and measured after 1 hr by fluorescence assay relative to control
Format: cell-based
Conditions: not given
In short: (§1)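 HEK cells stably expressing AC1 or AC8; Ca2+/calmodulin-stimulated cAMP accumulation measured. Dose-response curves began at 30 µM. […] Values are the mean and SEM of three independent experiments.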
Target sequence in this assay (Q08828 whole entry, looked up): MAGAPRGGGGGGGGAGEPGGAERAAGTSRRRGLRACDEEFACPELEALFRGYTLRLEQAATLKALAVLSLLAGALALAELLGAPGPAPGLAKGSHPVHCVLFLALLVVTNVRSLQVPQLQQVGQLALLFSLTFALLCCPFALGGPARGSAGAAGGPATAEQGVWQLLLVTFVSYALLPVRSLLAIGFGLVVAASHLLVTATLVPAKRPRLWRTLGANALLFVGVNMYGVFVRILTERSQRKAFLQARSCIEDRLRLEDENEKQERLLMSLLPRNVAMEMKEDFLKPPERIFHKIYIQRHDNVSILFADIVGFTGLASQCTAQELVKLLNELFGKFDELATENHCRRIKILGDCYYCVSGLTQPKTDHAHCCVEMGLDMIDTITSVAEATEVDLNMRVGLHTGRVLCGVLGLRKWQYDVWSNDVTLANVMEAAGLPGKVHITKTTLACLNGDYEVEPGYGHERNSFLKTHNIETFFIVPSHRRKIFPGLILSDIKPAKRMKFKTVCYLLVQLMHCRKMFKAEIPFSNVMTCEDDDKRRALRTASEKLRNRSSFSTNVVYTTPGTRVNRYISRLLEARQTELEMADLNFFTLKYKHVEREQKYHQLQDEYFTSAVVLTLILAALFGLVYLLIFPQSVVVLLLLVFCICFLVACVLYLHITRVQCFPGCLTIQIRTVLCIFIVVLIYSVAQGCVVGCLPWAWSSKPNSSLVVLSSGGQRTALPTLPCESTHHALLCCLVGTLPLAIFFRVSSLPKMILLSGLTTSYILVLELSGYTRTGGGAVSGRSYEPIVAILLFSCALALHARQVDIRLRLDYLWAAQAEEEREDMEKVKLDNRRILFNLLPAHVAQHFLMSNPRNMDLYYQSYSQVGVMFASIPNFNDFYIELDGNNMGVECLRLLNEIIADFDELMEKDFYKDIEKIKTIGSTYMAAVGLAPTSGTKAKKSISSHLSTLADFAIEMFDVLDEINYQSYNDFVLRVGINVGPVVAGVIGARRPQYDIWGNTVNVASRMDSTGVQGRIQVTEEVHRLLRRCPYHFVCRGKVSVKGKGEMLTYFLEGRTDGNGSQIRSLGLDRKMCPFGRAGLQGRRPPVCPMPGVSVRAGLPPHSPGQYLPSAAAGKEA

Row | Structure (SMILES) | inhibition
32 | O=C(Nc1nnc(-c2ccc(F)cc2)o1)c1ccccc1F | 12%
33 | CC(C)Oc1ccc(C(=O)Nc2nnc(-c3ccco3)o2)cc1 | 39%

Target: T2, Adenylate cyclase type 8 (Homo sapiens, UniProt P40145)
Assay: Inhibition of human AC8 expressed in HEK293 cells assessed as decrease in A23187-stimulated cAMP accumulation preincubated for 30 mins followed by A23187 stimulation and measured after 1 hr by fluorescence assay
Format: cell-based
Conditions: not given
In short: as §1

T2 sequence (P40145 whole entry): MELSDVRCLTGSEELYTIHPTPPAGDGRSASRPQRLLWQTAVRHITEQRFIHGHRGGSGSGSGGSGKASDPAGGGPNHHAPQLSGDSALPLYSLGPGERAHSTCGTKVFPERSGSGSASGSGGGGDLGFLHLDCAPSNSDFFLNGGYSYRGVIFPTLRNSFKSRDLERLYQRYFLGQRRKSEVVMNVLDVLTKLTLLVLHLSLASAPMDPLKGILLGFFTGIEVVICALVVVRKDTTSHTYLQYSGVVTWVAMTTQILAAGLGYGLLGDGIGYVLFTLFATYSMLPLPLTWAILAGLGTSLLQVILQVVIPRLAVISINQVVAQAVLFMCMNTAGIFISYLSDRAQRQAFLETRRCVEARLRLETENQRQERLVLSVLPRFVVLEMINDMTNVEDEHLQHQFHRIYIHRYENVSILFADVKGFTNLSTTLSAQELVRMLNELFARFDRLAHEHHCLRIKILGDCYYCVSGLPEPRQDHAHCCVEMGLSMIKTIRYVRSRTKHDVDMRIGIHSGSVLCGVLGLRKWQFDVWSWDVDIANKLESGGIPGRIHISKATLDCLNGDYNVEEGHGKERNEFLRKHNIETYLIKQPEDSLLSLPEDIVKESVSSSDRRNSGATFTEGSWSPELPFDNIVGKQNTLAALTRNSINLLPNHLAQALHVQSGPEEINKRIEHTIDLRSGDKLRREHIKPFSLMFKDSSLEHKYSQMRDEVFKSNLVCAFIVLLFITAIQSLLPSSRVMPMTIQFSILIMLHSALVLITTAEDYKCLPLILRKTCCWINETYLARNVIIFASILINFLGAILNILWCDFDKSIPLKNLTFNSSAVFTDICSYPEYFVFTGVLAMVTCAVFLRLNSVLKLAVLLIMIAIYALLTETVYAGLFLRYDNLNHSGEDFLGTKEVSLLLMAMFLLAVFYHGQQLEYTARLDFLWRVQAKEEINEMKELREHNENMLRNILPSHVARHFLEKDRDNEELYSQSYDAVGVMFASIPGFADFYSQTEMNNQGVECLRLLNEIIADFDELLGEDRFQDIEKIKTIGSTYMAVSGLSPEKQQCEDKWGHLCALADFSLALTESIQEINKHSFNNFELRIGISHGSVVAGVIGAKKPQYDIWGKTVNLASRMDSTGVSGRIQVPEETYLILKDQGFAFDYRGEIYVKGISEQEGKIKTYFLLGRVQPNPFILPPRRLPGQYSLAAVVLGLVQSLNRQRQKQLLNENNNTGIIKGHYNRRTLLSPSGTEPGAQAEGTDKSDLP

Row | Structure (SMILES) | IC50
34 | COc1ccc(-c2nnc(NC(=O)c3cc(-c4cccs4)nc4ccccc34)o2)cc1 | 5.6 µM
35 | COc1cc(C(=O)Nc2nnc(-c3ccc(F)cc3)o2)cc(C(F)(F)F)c1 | 29 µM
36 | CCOc1cccc2cc(-c3nnc(NC(=O)c4ccccc4SC)o3)oc12 | 11 µM
37 | O=C(Nc1nnc(-c2ccc3c(c2)CCCC3)o1)c1ccc(Cl)cc1 | 3.6 µM

Target: T2, Adenylate cyclase type 8
Assay: Inhibition of human AC8 expressed in HEK293 cells assessed as decrease in A23187-stimulated cAMP accumulation at 30 uM preincubated for 30 mins followed by A23187 stimulation and measured after 1 hr by fluorescence assay relative to control
Format: cell-based
Conditions: not given
In short: as §1

Row | Structure (SMILES) | inhibition
38 | O=C(Nc1nnc(-c2cccs2)o1)c1ccccc1 | 18%
39 | O=C(Nc1nnc(-c2ccc3c(c2)OCCO3)o1)c1ccccc1 | 24%
40 | CSc1cccc(C(=O)Nc2nnc(-c3cccs3)o2)c1 | 34%
41 | CSc1cccc(C(=O)Nc2nnc(C3CCCCC3)o2)c1 | 31 to 43%
42 | COc1ccc(C(=O)Nc2nnc(-c3ccc4c(c3)CCCC4)o2)cc1 | 34%
43 | O=C(Nc1nnc(-c2ccc(F)cc2)o1)c1ccccc1F | 13%
44 | CC(C)Oc1ccc(C(=O)Nc2nnc(-c3ccco3)o2)cc1 | 21%
45 | O=C(Nc1nnc(-c2ccc(F)cc2)o1)c1ccc(Br)cc1 | 33%
46 | CCc1ccc(C(=O)Nc2nnc(C3CCCCC3)o2)cc1 | 44%
47 | COc1cccc(C(=O)Nc2nnc(-c3ccc(F)cc3)o2)c1 | 23%
48 | CCc1ccc(C(=O)Nc2nnc(-c3ccc(F)cc3)o2)cc1 | 32%
49 | CC(C)Oc1ccc(C(=O)Nc2nnc(-c3ccccc3)o2)cc1 | 43%

Target: Adenylate cyclase type 5 (Homo sapiens) (UniProt O95622)
Assay: Inhibition of human AC5 expressed in HEK293 cells assessed as forskolin-stimulated cAMP accumulation at 30 uM preincubated for 30 mins followed by forskolin stimulation and measured after 1 hr by fluorescence assay relative to control
Format: cell-based
Parameters: scale not given: the % may be the effect or the level left
Conditions: not given
In short: (§2)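 Group 2 AC2 (PKC-stimulated) or group 3 AC (forskolin-stimulated) cells were exposed to a single 30 µM dose (n = 3). cAMP activity was normalized to DMSO controls set as 100%.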

Chain of Adenylate cyclase type 5 (Homo sapiens) (O95622 whole entry, looked up): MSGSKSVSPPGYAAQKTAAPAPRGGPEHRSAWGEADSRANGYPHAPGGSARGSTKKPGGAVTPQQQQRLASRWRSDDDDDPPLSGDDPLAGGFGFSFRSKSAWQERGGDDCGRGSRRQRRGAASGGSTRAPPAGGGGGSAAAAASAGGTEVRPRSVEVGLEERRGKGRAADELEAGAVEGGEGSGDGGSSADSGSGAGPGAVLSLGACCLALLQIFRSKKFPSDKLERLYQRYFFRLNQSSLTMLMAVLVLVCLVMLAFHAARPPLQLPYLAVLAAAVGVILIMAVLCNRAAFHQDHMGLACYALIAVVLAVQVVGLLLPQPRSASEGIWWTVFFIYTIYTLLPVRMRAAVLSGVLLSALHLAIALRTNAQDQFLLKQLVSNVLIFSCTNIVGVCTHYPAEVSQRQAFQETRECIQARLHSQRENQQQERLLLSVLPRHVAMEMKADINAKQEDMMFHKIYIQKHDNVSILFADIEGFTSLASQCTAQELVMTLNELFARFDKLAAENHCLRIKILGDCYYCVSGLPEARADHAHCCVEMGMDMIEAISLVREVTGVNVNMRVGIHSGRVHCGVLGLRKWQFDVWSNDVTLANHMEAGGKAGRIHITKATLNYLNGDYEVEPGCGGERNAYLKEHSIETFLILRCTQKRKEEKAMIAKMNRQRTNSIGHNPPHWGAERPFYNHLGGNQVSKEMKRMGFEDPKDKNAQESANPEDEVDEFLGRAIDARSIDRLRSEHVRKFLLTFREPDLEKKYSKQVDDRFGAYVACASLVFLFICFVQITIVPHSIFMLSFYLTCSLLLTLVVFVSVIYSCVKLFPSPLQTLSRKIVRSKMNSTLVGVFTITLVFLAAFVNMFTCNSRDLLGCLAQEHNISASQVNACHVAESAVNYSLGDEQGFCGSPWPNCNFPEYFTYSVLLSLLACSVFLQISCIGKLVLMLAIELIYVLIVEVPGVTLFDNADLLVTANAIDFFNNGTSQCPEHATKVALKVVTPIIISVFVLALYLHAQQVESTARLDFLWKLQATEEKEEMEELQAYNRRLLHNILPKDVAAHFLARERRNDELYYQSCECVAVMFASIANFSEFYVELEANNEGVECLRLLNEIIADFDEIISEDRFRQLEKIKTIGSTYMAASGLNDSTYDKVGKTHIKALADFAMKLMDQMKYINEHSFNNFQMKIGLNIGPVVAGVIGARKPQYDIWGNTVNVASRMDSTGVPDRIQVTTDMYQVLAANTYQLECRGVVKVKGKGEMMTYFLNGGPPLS

Row | Structure (SMILES) | Activity
50 | O=C(Nc1nnc(-c2ccc3c(c2)OCCO3)o1)c1ccc(Br)cc1 | 159%

Target: T1, Adenylate cyclase type 1
Assay: Inhibition of human AC1 expressed in HEK293 cells assessed as decrease in A23187-stimulated cAMP accumulation preincubated for 30 mins followed by A23187 stimulation and measured after 1 hr by fluorescence assay
Format: cell-based
Conditions: not given
In short: as §1
Target sequence in this assay (Q08828 whole entry): as the sequence (Q08828 whole entry, looked up) above

Row | Structure (SMILES) | IC50
51 | O=C(Nc1nnc(-c2cccs2)o1)c1ccccc1 | 28 µM
52 | COc1ccc(-c2nnc(NC(=O)c3cc(-c4cccs4)nc4ccccc34)o2)cc1 | 4.6 µM
53 | CCOc1cccc2cc(-c3nnc(NC(=O)c4ccccc4SC)o3)oc12 | 11 µM
54 | O=C(Nc1nnc(-c2ccc3c(c2)CCCC3)o1)c1ccc(Cl)cc1 | 1.5 µM
55 | CC(C)Oc1ccc(C(=O)Nc2nnc(-c3ccccc3)o2)cc1 | 5.4 µM

Target: Adenylate cyclase type 2 (Homo sapiens) (UniProt Q08462)
Assay: Inhibition of human AC2 expressed in HEK293 cells assessed as PMA-stimulated cAMP accumulation at 30 uM preincubated for 30 mins followed by PMA stimulation and measured after 1 hr by fluorescence assay relative to control
Format: cell-based
Parameters: scale not given: the % may be the effect or the level left
Conditions: not given
In short: as §2

Chain of Adenylate cyclase type 2 (Homo sapiens) (Q08462 whole entry): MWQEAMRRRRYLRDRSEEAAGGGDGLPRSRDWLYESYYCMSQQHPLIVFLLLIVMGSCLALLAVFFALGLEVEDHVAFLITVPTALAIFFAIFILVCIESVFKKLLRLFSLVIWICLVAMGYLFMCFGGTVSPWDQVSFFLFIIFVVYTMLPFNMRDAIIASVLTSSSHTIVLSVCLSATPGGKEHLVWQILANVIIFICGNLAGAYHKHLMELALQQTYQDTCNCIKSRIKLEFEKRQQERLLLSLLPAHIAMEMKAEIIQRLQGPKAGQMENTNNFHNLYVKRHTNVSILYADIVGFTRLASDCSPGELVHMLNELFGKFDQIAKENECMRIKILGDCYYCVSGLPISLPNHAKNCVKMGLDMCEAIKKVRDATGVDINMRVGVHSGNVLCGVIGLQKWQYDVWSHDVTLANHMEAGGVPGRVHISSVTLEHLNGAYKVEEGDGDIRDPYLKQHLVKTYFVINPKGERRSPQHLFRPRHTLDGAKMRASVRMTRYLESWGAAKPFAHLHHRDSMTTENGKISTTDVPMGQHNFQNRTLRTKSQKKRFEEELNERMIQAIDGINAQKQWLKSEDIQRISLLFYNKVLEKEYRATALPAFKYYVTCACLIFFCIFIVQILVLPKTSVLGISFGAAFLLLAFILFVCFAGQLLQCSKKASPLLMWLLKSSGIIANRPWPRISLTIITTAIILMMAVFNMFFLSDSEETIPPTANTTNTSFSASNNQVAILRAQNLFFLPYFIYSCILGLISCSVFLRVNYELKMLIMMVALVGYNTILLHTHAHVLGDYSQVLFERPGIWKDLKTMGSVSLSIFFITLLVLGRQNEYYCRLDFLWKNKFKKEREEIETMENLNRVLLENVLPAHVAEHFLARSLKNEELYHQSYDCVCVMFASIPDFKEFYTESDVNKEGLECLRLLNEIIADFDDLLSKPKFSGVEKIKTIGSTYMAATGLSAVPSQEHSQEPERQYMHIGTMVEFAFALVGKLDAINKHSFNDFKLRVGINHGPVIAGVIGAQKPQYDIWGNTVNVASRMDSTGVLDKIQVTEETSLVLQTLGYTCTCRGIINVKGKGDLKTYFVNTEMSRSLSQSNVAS

Row | Structure (SMILES) | Activity
56 | O=C(Nc1nnc(-c2ccc3c(c2)OCCO3)o1)c1ccc(Br)cc1 | 198%

Species: Homo sapiens
Assay: Selectivity ratio of IC50 for human AC8 expressed in HEK293 cells to IC50 for human AC1 expressed in HEK293 cells
Format: cell-based
Conditions: not given

Row | Structure (SMILES) | Ratio IC50
57 | CCc1ccc(C(=O)Nc2nnc(-c3ccc4c(c3)CCCC4)o2)cc1 | 1.7
58 | Cc1cc(C(=O)Nc2nnc(-c3ccc4c(c3)CCCC4)o2)cc(C(F)(F)F)c1 | 0.26
59 | O=C(Nc1nnc(-c2ccc3c(c2)OCCO3)o1)c1ccccc1 | > 1
60 | CSc1cccc(C(=O)Nc2nnc(C3CCCCC3)o2)c1 | > 4.5
61 | O=C(Nc1nnc(-c2ccc(F)cc2)o1)c1cccc(C(F)(F)F)c1 | 5.8
62 | O=C(Nc1nnc(-c2ccc3c(c2)CCCC3)o1)c1cccc(F)c1 | 4.2
63 | COc1ccc(-c2nnc(NC(=O)c3cc(-c4cccs4)nc4ccccc34)o2)cc1 | 1.2
64 | COc1cc(C(=O)Nc2nnc(-c3ccc(F)cc3)o2)cc(C(F)(F)F)c1 | 5.8
65 | CCOc1cccc2cc(-c3nnc(NC(=O)c4ccccc4SC)o3)oc12 | 1
66 | COc1ccc(C(=O)Nc2nnc(-c3ccc4c(c3)CCCC4)o2)cc1 | > 4.7
67 | COc1cccc(C(=O)Nc2nnc(-c3ccc4c(c3)CCCC4)o2)c1 | 0.83 to 8.1
68 | CSc1cccc(C(=O)Nc2nnc(-c3ccc4c(c3)CCCC4)o2)c1 | 5.5 to 10
69 | O=C(Nc1nnc(C2CCCCC2)o1)c1cccc(-c2ccccc2)c1 | 1
70 | Cc1ccc(C(=O)Nc2nnc(-c3ccc(F)cc3)o2)cc1C(F)(F)F | 1.9
71 | COc1cc(C(=O)Nc2nnc(C3CCCCC3)o2)cc(C(F)(F)F)c1 | 1.9
72 | O=C(Nc1nnc(-c2ccc3c(c2)CCCC3)o1)c1ccc(F)cc1 | 3.7
73 | O=C(Nc1nnc(C2CCCCC2)o1)c1cccc(C(F)(F)F)c1 | > 3.6
74 | COc1cc(C(=O)Nc2nnc(-c3ccc4c(c3)CCCC4)o2)cc(C(F)(F)F)c1 | 1.1
75 | O=C(Nc1nnc(-c2ccc3c(c2)CCCC3)o1)c1ccc(Cl)cc1 | 2.4
76 | O=C(Nc1nnc(-c2ccc3c(c2)OCCO3)o1)c1ccc(Br)cc1 | 6.8
77 | O=C(Nc1nnc(-c2ccc3c(c2)OCCO3)o1)c1cccc(C(F)(F)F)c1 | 6.3
78 | CC(C)Oc1ccc(C(=O)Nc2nnc(-c3ccccc3)o2)cc1 | > 5.5
79 | Cc1ccc(C(=O)Nc2nnc(C3CCCCC3)o2)cc1C | 5.4
